Published values collected from several papers.
Compare with care: the assays were run in different laboratories.
Sample: plasma

Cn1c(=O)oc2ccc(-c3ccc(C[C@@H](C#N)NC(=O)[C@@H]4CNCCCO4)cc3)cc21 has an AUC of 13.2 µM·h (male human; oral; 35 mg; single dose, healthy volunteers).
For CC(C)(O)c1ccccc1-c1ccc2[nH]c(/C=C/c3ccc(C(F)(F)F)cc3)nc2c1, the AUC(0-t) was 27900 ng·h/mL (male human; oral; 225 mg; single dose, fasted, healthy volunteers).
The AUC of Cc1ccc(C(=O)N(CCCN)[C@@H](c2oc3cc(Cl)ccc3c(=O)c2Cc2ccccc2)C(C)C)cc1 is reported as 8960 ng·h/mL (human; intravenous; 5 mg/m²; single dose, patients, infusion).
CC(C)n1cc(C#N)c2cc(-n3cc(C(=O)O)cn3)ccc21 gave an AUC(0-inf) of 92000 ng·h/mL (human; oral; 400 mg; single dose, fasted, healthy volunteers).
CS(=O)(=O)CCC#N has an AUC of 70300 ng·h/mL (human; oral; 100 mg; multiple doses, once daily).
CO[C@H]1CC[C@H](N2C(=O)CNc3ncc(-c4ccc(C(C)(C)O)nc4)nc32)CC1 gave an AUC(0-t) of 2950 ng·h/mL (human; oral; 60 mg; multiple doses, patients).
For Cn1cc(-c2ccc(S(=O)(=O)[C@@H]3C[C@@H](C(=O)NC4(C#N)CC4)N(C(=O)C4(C(F)(F)F)CC4)C3)c(C(F)(F)F)c2)cn1, the AUC(0-inf) was 21000 ng·h/mL (human; oral; 300 mg; single dose, fasted, healthy volunteers).
For COc1cc(C(=O)NC2CCN(C)CC2)c(F)cc1Nc1ncc(C(F)(F)F)c(Oc2cccc3c2C(=O)N(C)C3)n1, the AUC was 79.6 µM·h (human; oral; 300 mg; multiple doses, once daily, steady state, patients).
CCc1nc2c(C)cc(N3CCN(CC(=O)N4CC(O)C4)CC3)cn2c1N(C)c1nc(-c2ccc(F)cc2)c(C#N)s1 gave an AUC(0-inf) of 6700 ng·h/mL (human; oral; 150 mg; single dose, fed, healthy volunteers).
COc1ccc([C@@H]2CN(C(=O)[C@@H](O)CO)C[C@@]2(C)[C@@H](C)O)cc1OC1CN(c2ccc(C)cn2)C1 has an AUC(0-inf) of 59.1 ng·h/mL (human; oral; 0.1 mg; single dose, healthy volunteers).
